Results taken from ChEMBL document CHEMBL1134286, “Novel erythromycin derivatives with aryl groups tethered to the C-6 position are potent protein synthesis inhibitors and active against multidrug-resistant respiratory pathogens” (J Med Chem, 2001).
In brackets after ≈: the same amount, converted by molar mass.

Key:
Assay type in all cases: functional
Staphylococcus aureus [1] = test: Minimum inhibitory concentration against Staphylococcus aureus A 5177 MLSB-i
In short: (§1)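 MICs were determined by agar dilution following National Committee for Clinical Laboratory Standards recommendations. Values are in µg/mL.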

Staphylococcus aureus [2] = test: Minimum inhibitory concentration against Staphylococcus aureus A 5278 MLSB-c; in short: as §1
[3] = Minimum inhibitory concentration against Streptococcus pyogenes PIU2548 efflux; in short: as §1
Streptococcus pneumoniae [4] = test: Minimum inhibitory concentration against Streptococcus pneumoniae 5649 efflux; in short: as §1
[5] = Minimum inhibitory concentration against Streptococcus pneumoniae 5737 MLSB; in short: as §1
Streptococcus pneumoniae [6] = test: Minimum inhibitory concentration against Streptococcus pneumoniae ATCC 6303 Ery-S; in short: as §1
[7] = Minimum inhibitory concentration against Streptococcus pyogenes 930MLSB; in short: as §1
Staphylococcus aureus [8] = test: Minimum inhibitory concentration against Staphylococcus aureus ATCC 6538PEry-S; settings: ATCC 6538P; in short: as §1
[9] = Minimum inhibitory concentration against Streptococcus pyogenes EES 61 Ery-S; in short: as §1
[10] = Minimum inhibitory concentration against Haemophilus influenzae DILL Amp-R; in short: as §1

Question: With `CC[C@H]1OC(=O)[C@H](C)C(=O)[C@H](C)[C@@H](O[C@@H]2O[C@H](C)C[C@H](N(C)C)[C@H]2O)[C@](C)(OC/C=C/c2ccc3ncccc3c2)C[C@@H](C)C(=O)[C@H](C)[C@H]2NC(=O)O[C@@]21C` as the compound, how does the MIC (Staphylococcus aureus [1]) read?
Answer: 0.05 µg/mL (≈ 0.0653 µM)

Question: And the MIC (Staphylococcus aureus [2])?
Answer: > 100 µg/mL

Question: What about the MIC [3] of the same compound?
Answer: 0.25 µg/mL (≈ 0.326 µM)

Question: What about the MIC (Streptococcus pneumoniae [4]) of the same compound?
Answer: 0.25 µg/mL (≈ 0.326 µM)

Question: And the MIC [5]?
Answer: 1 µg/mL (≈ 1.31 µM)

Question: And the MIC (Streptococcus pneumoniae [6])?
Answer: 0.004 µg/mL (≈ 0.00522 µM)

Question: What about the MIC [7] of the same compound?
Answer: 1 µg/mL (≈ 1.31 µM)

Question: And the MIC (Staphylococcus aureus [8])?
Answer: 0.05 µg/mL (≈ 0.0653 µM)

Question: And the MIC [9]?
Answer: 0.004 µg/mL (≈ 0.00522 µM)

Question: And the MIC [10]?
Answer: 1 µg/mL (≈ 1.31 µM)

Question: Which MIC (Staphylococcus aureus [1]) does the source give for `CC[C@H]1OC(=O)[C@H](C)C(=O)[C@H](C)[C@@H](O[C@@H]2O[C@H](C)C[C@H](N(C)C)[C@H]2O)[C@](C)(OC/C=C/c2ccccc2)C[C@@H](C)C(=O)[C@H](C)[C@@H](O)[C@]1(C)O` here?
Answer: 1.56 µg/mL (≈ 2.26 µM)

Question: And the MIC (Staphylococcus aureus [2])?
Answer: > 100 µg/mL

Question: What about the MIC [3] of the same compound?
Answer: 2 µg/mL (≈ 2.9 µM)

Question: And the MIC (Streptococcus pneumoniae [4])?
Answer: 2 µg/mL (≈ 2.9 µM)

Question: What about the MIC [5] of the same compound?
Answer: 64 µg/mL (≈ 92.8 µM)

Question: What about the MIC (Streptococcus pneumoniae [6]) of the same compound?
Answer: 1 µg/mL (≈ 1.45 µM)

Question: What about the MIC [7] of the same compound?
Answer: 64 µg/mL (≈ 92.8 µM)

Question: What about the MIC (Staphylococcus aureus [8]) of the same compound?
Answer: 1.56 µg/mL (≈ 2.26 µM)

Question: And the MIC [9]?
Answer: 0.25 µg/mL (≈ 0.362 µM)

Question: What about the MIC [10] of the same compound?
Answer: 128 µg/mL (≈ 186 µM)

Question: Which MIC (Staphylococcus aureus [1]) does the source give for `C=CCO[C@]1(C)C[C@@H](C)C(=O)[C@H](C)[C@H]2N(C)C(=O)O[C@]2(C)[C@@H](CC)OC(=O)[C@H](C)C(=O)[C@H](C)[C@H]1O[C@@H]1O[C@H](C)C[C@H](N(C)C)[C@H]1O` here?
Answer: 6.2 µg/mL (≈ 9.5 µM)

Question: And the MIC (Staphylococcus aureus [2])?
Answer: > 100 µg/mL

Question: What about the MIC [3] of the same compound?
Answer: 2 µg/mL (≈ 3.06 µM)

Question: And the MIC (Streptococcus pneumoniae [4])?
Answer: 0.5 µg/mL (≈ 0.766 µM)

Question: What about the MIC [5] of the same compound?
Answer: > 128 µg/mL

Question: And the MIC (Streptococcus pneumoniae [6])?
Answer: 0.5 µg/mL (≈ 0.766 µM)

Question: What about the MIC [7] of the same compound?
Answer: > 128 µg/mL

Question: What about the MIC (Staphylococcus aureus [8]) of the same compound?
Answer: 6.2 µg/mL (≈ 9.5 µM)

Question: And the MIC [9]?
Answer: 0.5 µg/mL (≈ 0.766 µM)

Question: What about the MIC [10] of the same compound?
Answer: > 128 µg/mL

Question: For `CC[C@H]1OC(=O)[C@H](C)C(=O)[C@H](C)[C@@H](O[C@@H]2O[C@H](C)C[C@H](N(C)C)[C@H]2O)[C@](C)(OC/C=C/c2ccnc3ccccc23)C[C@@H](C)C(=O)[C@H](C)[C@H]2NC(=O)O[C@@]21C`, which MIC (Staphylococcus aureus [1]) is on record?
Answer: 0.2 µg/mL (≈ 0.261 µM)

Question: And the MIC (Staphylococcus aureus [2])?
Answer: > 100 µg/mL

Question: What about the MIC [3] of the same compound?
Answer: 2 µg/mL (≈ 2.61 µM)

Question: What about the MIC (Streptococcus pneumoniae [4]) of the same compound?
Answer: 1 µg/mL (≈ 1.31 µM)

Question: And the MIC [5]?
Answer: 128 µg/mL (≈ 167 µM)

Question: What about the MIC (Streptococcus pneumoniae [6]) of the same compound?
Answer: 0.03 µg/mL (≈ 0.0392 µM)

Question: What about the MIC [7] of the same compound?
Answer: 64 µg/mL (≈ 83.6 µM)

Question: And the MIC (Staphylococcus aureus [8])?
Answer: 0.2 µg/mL (≈ 0.261 µM)

Question: And the MIC [9]?
Answer: 0.03 µg/mL (≈ 0.0392 µM)

Question: And the MIC [10]?
Answer: 4 µg/mL (≈ 5.22 µM)

Question: With `CC[C@H]1OC(=O)[C@H](C)C(=O)[C@H](C)[C@@H](O[C@@H]2O[C@H](C)C[C@H](N(C)C)[C@H]2O)[C@](C)(OC/C=C/c2cccnc2)C[C@@H](C)C(=O)[C@H](C)[C@H]2NC(=O)O[C@@]21C` as the compound, how does the MIC (Staphylococcus aureus [1]) read?
Answer: 0.1 µg/mL (≈ 0.14 µM)

Question: What about the MIC (Staphylococcus aureus [2]) of the same compound?
Answer: > 100 µg/mL

Question: And the MIC [3]?
Answer: 0.5 µg/mL (≈ 0.698 µM)

Question: And the MIC (Streptococcus pneumoniae [4])?
Answer: 0.5 µg/mL (≈ 0.698 µM)

Question: What about the MIC [5] of the same compound?
Answer: > 128 µg/mL

Question: And the MIC (Streptococcus pneumoniae [6])?
Answer: 0.03 µg/mL (≈ 0.0419 µM)

Question: What about the MIC [7] of the same compound?
Answer: > 128 µg/mL

Question: What about the MIC (Staphylococcus aureus [8]) of the same compound?
Answer: 0.1 µg/mL (≈ 0.14 µM)

Question: What about the MIC [9] of the same compound?
Answer: 0.03 µg/mL (≈ 0.0419 µM)

Question: What about the MIC [10] of the same compound?
Answer: 8 µg/mL (≈ 11.2 µM)

Question: With `CC[C@H]1OC(=O)[C@H](C)C(=O)[C@H](C)[C@@H](O[C@@H]2O[C@H](C)C[C@H](N(C)C)[C@H]2O)[C@](C)(OC/C=C/c2ccc3ccccc3c2)C[C@@H](C)C(=O)[C@H](C)[C@H]2NC(=O)O[C@@]21C` as the compound, how does the MIC (Staphylococcus aureus [1]) read?
Answer: 0.1 µg/mL (≈ 0.131 µM)

Question: And the MIC (Staphylococcus aureus [2])?
Answer: > 100 µg/mL

Question: What about the MIC [3] of the same compound?
Answer: 1 µg/mL (≈ 1.31 µM)

Question: What about the MIC (Streptococcus pneumoniae [4]) of the same compound?
Answer: 1 µg/mL (≈ 1.31 µM)

Question: What about the MIC [5] of the same compound?
Answer: > 128 µg/mL

Question: And the MIC (Streptococcus pneumoniae [6])?
Answer: 0.015 µg/mL (≈ 0.0196 µM)

Question: And the MIC [7]?
Answer: 16 µg/mL (≈ 20.9 µM)

Question: And the MIC (Staphylococcus aureus [8])?
Answer: 0.1 µg/mL (≈ 0.131 µM)

Question: And the MIC [9]?
Answer: 0.015 µg/mL (≈ 0.0196 µM)

Question: And the MIC [10]?
Answer: 16 µg/mL (≈ 20.9 µM)

Question: Which results are given for `C=CCO[C@]1(C)C[C@@H](C)C(=O)[C@H](C)[C@H]2N(CCN(C)C)C(=O)O[C@]2(C)[C@@H](CC)OC(=O)[C@H](C)C(=O)[C@H](C)[C@H]1O[C@@H]1O[C@H](C)C[C@H](N(C)C)[C@H]1O`?
Answer: MIC (Staphylococcus aureus [1]): 6.2 µg/mL (≈ 8.73 µM); MIC (Staphylococcus aureus [2]): > 100 µg/mL; MIC [3]: 4 µg/mL (≈ 5.63 µM); MIC (Streptococcus pneumoniae [4]): 2 µg/mL (≈ 2.82 µM); MIC [5]: > 128 µg/mL; MIC (Streptococcus pneumoniae [6]): 1 µg/mL (≈ 1.41 µM); MIC [7]: > 128 µg/mL; MIC (Staphylococcus aureus [8]): 6.2 µg/mL (≈ 8.73 µM); MIC [9]: 0.5 µg/mL (≈ 0.704 µM); MIC [10]: 64 µg/mL (≈ 90.2 µM)

Question: For `C=CCO[C@]1(C)C[C@@H](C)C2=NCCN3C(=O)O[C@](C)([C@@H](CC)OC(=O)[C@H](C)C(=O)[C@H](C)[C@H]1O[C@@H]1O[C@H](C)C[C@H](N(C)C)[C@H]1O)[C@H]3[C@H]2C`, which MIC (Staphylococcus aureus [1]) is on record?
Answer: 1.56 µg/mL (≈ 2.35 µM)

Question: And the MIC (Staphylococcus aureus [2])?
Answer: > 100 µg/mL

Question: And the MIC [3]?
Answer: 4 µg/mL (≈ 6.03 µM)

Question: And the MIC (Streptococcus pneumoniae [4])?
Answer: 0.5 µg/mL (≈ 0.753 µM)

Question: And the MIC [5]?
Answer: > 128 µg/mL

Question: And the MIC (Streptococcus pneumoniae [6])?
Answer: 0.25 µg/mL (≈ 0.377 µM)

Question: What about the MIC [7] of the same compound?
Answer: > 128 µg/mL

Question: What about the MIC (Staphylococcus aureus [8]) of the same compound?
Answer: 1.56 µg/mL (≈ 2.35 µM)

Question: What about the MIC [9] of the same compound?
Answer: 0.25 µg/mL (≈ 0.377 µM)

Question: What about the MIC [10] of the same compound?
Answer: 32 µg/mL (≈ 48.2 µM)

Question: For `C=CCO[C@]1(C)C[C@@H](C)C(=O)[C@H](C)[C@@H](O)[C@](C)(O)[C@@H](CC)OC(=O)[C@H](C)C(=O)[C@H](C)[C@H]1O[C@@H]1O[C@H](C)C[C@H](N(C)C)[C@H]1O`, which MIC (Staphylococcus aureus [1]) is on record?
Answer: 50 µg/mL (≈ 81.5 µM)

Question: And the MIC (Staphylococcus aureus [2])?
Answer: > 100 µg/mL

Question: And the MIC [3]?
Answer: 32 µg/mL (≈ 52.1 µM)

Question: What about the MIC (Streptococcus pneumoniae [4]) of the same compound?
Answer: 8 µg/mL (≈ 13 µM)

Question: And the MIC [5]?
Answer: > 128 µg/mL

Question: And the MIC (Streptococcus pneumoniae [6])?
Answer: 4 µg/mL (≈ 6.52 µM)

Question: And the MIC [7]?
Answer: > 128 µg/mL

Question: What about the MIC (Staphylococcus aureus [8]) of the same compound?
Answer: 12.5 µg/mL (≈ 20.4 µM)

Question: What about the MIC [10] of the same compound?
Answer: > 128 µg/mL

Question: What does the source list for `CC[C@H]1OC(=O)[C@H](C)C(=O)[C@H](C)[C@@H](O[C@@H]2O[C@H](C)C[C@H](N(C)C)[C@H]2O)[C@](C)(OC/C=C/c2ccc(Cl)cc2)C[C@@H](C)C(=O)[C@H](C)[C@@H](O)[C@]1(C)O`?
Answer: MIC (Staphylococcus aureus [1]): 1.56 µg/mL (≈ 2.15 µM); MIC (Staphylococcus aureus [2]): > 100 µg/mL; MIC [3]: 2 µg/mL (≈ 2.76 µM); MIC (Streptococcus pneumoniae [4]): 2 µg/mL (≈ 2.76 µM); MIC [5]: 32 µg/mL (≈ 44.2 µM); MIC (Streptococcus pneumoniae [6]): 1 µg/mL (≈ 1.38 µM); MIC [7]: 32 µg/mL (≈ 44.2 µM); MIC (Staphylococcus aureus [8]): 1.56 µg/mL (≈ 2.15 µM); MIC [9]: 0.5 µg/mL (≈ 0.69 µM); MIC [10]: 64 µg/mL (≈ 88.4 µM)
